Source: ChEMBL document CHEMBL4049434, “Radiolabeled Dibenzodiazepinone-Type Antagonists Give Evidence of Dualsteric Binding at the M2 Muscarinic Acetylcholine Receptor” (J Med Chem, 2017)
Activity calls are given as the source filed them. The rule behind the calls is not given here.

Tests used:
[1] = biological target: T1, Muscarinic acetylcholine receptor M1 (Homo sapiens, UniProt P11229); assay: Displacement of [3H]NMS from human muscarinic acetylcholine receptor M1 expressed in CHOK9 cells after 3 hrs by liquid scintillation counting assay; format: cell-based
T1 sequence (P11229 whole entry): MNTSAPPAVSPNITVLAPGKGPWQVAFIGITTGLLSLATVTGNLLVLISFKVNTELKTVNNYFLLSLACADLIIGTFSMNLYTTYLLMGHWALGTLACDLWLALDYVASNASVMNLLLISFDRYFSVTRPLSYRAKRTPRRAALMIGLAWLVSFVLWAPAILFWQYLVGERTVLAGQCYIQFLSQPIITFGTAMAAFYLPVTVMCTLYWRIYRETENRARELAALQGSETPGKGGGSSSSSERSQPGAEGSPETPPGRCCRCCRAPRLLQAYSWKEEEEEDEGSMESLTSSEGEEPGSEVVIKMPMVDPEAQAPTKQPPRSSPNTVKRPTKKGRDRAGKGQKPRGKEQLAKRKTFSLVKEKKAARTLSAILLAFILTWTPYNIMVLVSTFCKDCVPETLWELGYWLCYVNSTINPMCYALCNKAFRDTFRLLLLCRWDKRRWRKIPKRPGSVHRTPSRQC

[2] = biological target: T2, Muscarinic acetylcholine receptor M2 (Homo sapiens, UniProt P08172); assay: Displacement of [3H]NMS from human muscarinic acetylcholine receptor M2 expressed in CHOK9 cells after 3 hrs by liquid scintillation counting assay; format: cell-based; conditions: read-out: pKi (converted)
T2 sequence (P08172 whole entry): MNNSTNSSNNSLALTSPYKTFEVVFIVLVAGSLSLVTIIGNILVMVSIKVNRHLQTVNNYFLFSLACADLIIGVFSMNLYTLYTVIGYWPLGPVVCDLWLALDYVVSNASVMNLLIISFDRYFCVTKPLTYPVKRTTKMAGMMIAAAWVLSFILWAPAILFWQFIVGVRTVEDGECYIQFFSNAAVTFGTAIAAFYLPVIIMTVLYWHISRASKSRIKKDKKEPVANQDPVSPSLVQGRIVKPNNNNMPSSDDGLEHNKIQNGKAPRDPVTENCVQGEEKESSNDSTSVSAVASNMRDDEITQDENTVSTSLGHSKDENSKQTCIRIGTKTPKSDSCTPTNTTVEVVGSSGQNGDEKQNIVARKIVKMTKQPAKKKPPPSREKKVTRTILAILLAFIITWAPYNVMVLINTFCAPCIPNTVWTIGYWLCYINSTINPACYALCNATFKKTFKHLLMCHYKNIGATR

[3] = biological target: Muscarinic acetylcholine receptor M3 (Homo sapiens, UniProt P20309); assay: Displacement of [3H]NMS from human muscarinic acetylcholine receptor M3 expressed in CHOK9 cells after 3 hrs by liquid scintillation counting assay; format: cell-based
[4] = biological target: T3, Muscarinic acetylcholine receptor M4 (Homo sapiens, UniProt P08173); assay: Displacement of [3H]NMS from human muscarinic acetylcholine receptor M4 expressed in CHOK9 cells after 3 hrs by liquid scintillation counting assay; format: cell-based
T3 sequence (P08173 whole entry): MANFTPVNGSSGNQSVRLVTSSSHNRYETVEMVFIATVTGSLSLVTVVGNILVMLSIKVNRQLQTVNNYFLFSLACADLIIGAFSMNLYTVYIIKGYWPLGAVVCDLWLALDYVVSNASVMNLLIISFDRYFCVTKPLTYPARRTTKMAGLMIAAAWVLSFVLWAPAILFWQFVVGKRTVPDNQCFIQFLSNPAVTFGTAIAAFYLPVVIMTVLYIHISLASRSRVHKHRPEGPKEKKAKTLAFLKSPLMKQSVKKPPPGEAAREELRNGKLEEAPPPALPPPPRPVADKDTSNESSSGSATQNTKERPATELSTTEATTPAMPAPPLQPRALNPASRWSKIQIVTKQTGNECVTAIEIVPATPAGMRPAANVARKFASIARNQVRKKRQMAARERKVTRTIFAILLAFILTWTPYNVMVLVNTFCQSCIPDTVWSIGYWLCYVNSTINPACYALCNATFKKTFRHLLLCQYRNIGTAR

[5] = biological target: T4, Muscarinic acetylcholine receptor M5 (Homo sapiens, UniProt P08912); assay: Displacement of [3H]NMS from human muscarinic acetylcholine receptor M5 expressed in CHOK9 cells after 3 hrs by liquid scintillation counting assay; format: cell-based
T4 sequence (P08912 whole entry): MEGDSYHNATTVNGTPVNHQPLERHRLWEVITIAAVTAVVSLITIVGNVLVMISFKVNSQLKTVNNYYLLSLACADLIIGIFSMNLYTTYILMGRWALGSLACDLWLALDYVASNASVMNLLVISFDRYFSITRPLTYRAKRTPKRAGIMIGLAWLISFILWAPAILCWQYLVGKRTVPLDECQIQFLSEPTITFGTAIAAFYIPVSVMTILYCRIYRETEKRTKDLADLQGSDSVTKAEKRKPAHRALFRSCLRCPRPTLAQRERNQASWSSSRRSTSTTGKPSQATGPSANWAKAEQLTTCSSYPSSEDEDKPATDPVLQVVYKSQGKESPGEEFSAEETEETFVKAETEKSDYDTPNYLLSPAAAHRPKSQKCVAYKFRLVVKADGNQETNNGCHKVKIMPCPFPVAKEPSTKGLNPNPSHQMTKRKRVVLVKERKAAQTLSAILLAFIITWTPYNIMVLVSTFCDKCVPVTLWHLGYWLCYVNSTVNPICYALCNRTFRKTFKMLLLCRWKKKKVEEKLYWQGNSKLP

[6] = biological target: T5, Muscarinic acetylcholine receptor M2 (Homo sapiens) (UniProt P08172); assay: Binding affinity to human muscarinic acetylcholine receptor M2 expressed in live adherent CHOK9 cells after 2 hrs by liquid scintillation counting assay; format: cell-based; conditions: tested as the 3H-labelled form
T5 sequence (whole entry): T2 sequence (P08172 whole entry)
How it was run: (§1)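 Live adherent CHO-hM2 cells in L15 medium with 1% BSA, 23 ± 1 °C, 2 h incubation. Competition at 2 nM radioligand; additional 4, 8, 15 and 30 nM in W84 experiments. […] Saturation data fitted one-site; competition by four-parameter logistic fits; at least three experiments in triplicate.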

[7] = biological target: T5, Muscarinic acetylcholine receptor M2 (Homo sapiens); assay: Binding affinity to human muscarinic acetylcholine receptor M2 expressed in CHOK9 cell homogenate after 2 hrs by liquid scintillation counting assay; conditions: tested as the 3H-labelled form
How it was run: (§2)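 CHO-hM2 cell homogenates (25–30 μg protein/well) in L15 medium with 1% BSA, 23 ± 1 °C, 2 h with tritiated dimeric radioligand. Competition used 0.5 nM radioligand; additional 0.4, 1, 2 and 4 nM in W84 experiments. […] Four-parameter logistic fits; at least three experiments in triplicate.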

[8] = Chemical stability of the compound in PBS buffer at pH 7.4 after 48 hrs by HPLC analysis; format: physicochemical; conditions: pH 7.4, 48 h
How it was run: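 Compound at 100 μM final (from 10 mM stock) in PBS pH 7.4 at 22 ± 1 °C; samples taken at 0, 24 and 48 h, mixed with acetonitrile/1% aq TFA 2:8, analysed by RP-HPLC at 220 nm.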

[9] = biological target: T5, Muscarinic acetylcholine receptor M2 (Homo sapiens); assay: Binding affinity to human muscarinic acetylcholine receptor M2 expressed in live adherent CHOK9 cells at Kd in presence of 500-fold excess atropine after 2 hrs by liquid scintillation counting assay relative to control; format: cell-based; conditions: tested as the 3H-labelled form; how it was run: as §1
[10] = biological target: T5, Muscarinic acetylcholine receptor M2 (Homo sapiens); assay: Binding affinity to human muscarinic acetylcholine receptor M2 expressed in CHOK9 cell homogenates at Kd in presence of 500-fold excess atropine after 2 hrs by liquid scintillation counting assay relative to control; conditions: tested as the 3H-labelled form; how it was run: as §2
[11] = biological target: Muscarinic acetylcholine receptor M2 (Homo sapiens) (UniProt P08172); assay: Displacement of [3H]NMS from human muscarinic acetylcholine receptor M2 expressed in CHOK9 cells at <100 uM after 3 hrs by liquid scintillation counting assay
[12] = biological target: Muscarinic acetylcholine receptor M2 (Homo sapiens) (UniProt P08172); assay: Displacement of [3H]UNSW-MK259 from human muscarinic acetylcholine receptor M2 expressed in CHOK9 cells at <100 uM after 3 hrs by liquid scintillation counting assay
[13] = biological target: T5, Muscarinic acetylcholine receptor M2 (Homo sapiens)
[14] = biological target: T5, Muscarinic acetylcholine receptor M2 (Homo sapiens); assay: (§3) Competitive antagonist activity at human muscarinic acetylcholine receptor M2 expressed in HEK293 cells coexpressing HA tagged Galpha-protein qi5 assessed as inhibition of 0.1 uM carbachol-induced IP1 accumulation preincubated for 30 mins followed by carbachol addition measured after 1 hr by HTRF assay; format: functional, cell-based
How it was run: (§4)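 HEK-293 transiently cotransfected with human M2R and Gαqi5-HA. Cells preincubated 30 min with antagonist, then carbachol added (final 0.1, 0.3, 1 or 10 μM), 1 h at 37 °C. IP1 detected by HTRF (620/670 nm emission, 330 nm excitation). At least four independent experiments, each in duplicate.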

[15] = biological target: T2, Muscarinic acetylcholine receptor M2; assay: as §3; format: functional, cell-based; how it was run: as §4
[16] = biological target: T5, Muscarinic acetylcholine receptor M2 (Homo sapiens); assay: (§5) Competitive antagonist activity at human muscarinic acetylcholine receptor M2 expressed in HEK293 cells coexpressing HA tagged Galpha-protein qi5 assessed as inhibition of 1 uM carbachol-induced IP1 accumulation preincubated for 30 mins followed by carbachol addition measured after 1 hr by HTRF assay; format: functional, cell-based; how it was run: as §4
[17] = biological target: T2, Muscarinic acetylcholine receptor M2; assay: as §5; format: functional, cell-based; how it was run: as §4
[18] = biological target: T5, Muscarinic acetylcholine receptor M2 (Homo sapiens); assay: (§6) Competitive antagonist activity at human muscarinic acetylcholine receptor M2 expressed in HEK293 cells coexpressing HA tagged Galpha-protein qi5 assessed as inhibition of 10 uM carbachol-induced IP1 accumulation preincubated for 30 mins followed by carbachol addition measured after 1 hr by HTRF assay; format: functional, cell-based; how it was run: as §4
[19] = biological target: T2, Muscarinic acetylcholine receptor M2; assay: as §6; format: functional, cell-based; how it was run: as §4
[20] = biological target: T5, Muscarinic acetylcholine receptor M2 (Homo sapiens); assay: Agonist activity at human muscarinic acetylcholine receptor M2 expressed in HEK293 cells coexpressing HA tagged Galpha-protein qi5 assessed as induction of IP1 accumulation measured after 1 hr by HTRF assay; format: functional, cell-based
How it was run: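 HEK-293 transiently cotransfected with human M2R and Gαqi5-HA, seeded 24 h before assay (10000 cells/well). Compounds in stimulation buffer (1 pM–100 μM final) 1 h at 37 °C; IP1 read by HTRF (620/670 nm, excitation 330 nm) after 60 min with detection reagents at rt. Duplicate, three experiments, carbachol as reference.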

[21] = biological target: T5, Muscarinic acetylcholine receptor M2 (Homo sapiens); assay: Antagonist activity at human muscarinic acetylcholine receptor M2 expressed in HEK293 cells coexpressing HA tagged Galpha-protein qi5 assessed as inhibition of 0.3 uM carbachol-induced IP1 accumulation preincubated for 30 mins followed by carbachol addition measured after 1 hr by HTRF assay; format: functional, cell-based; how it was run: as §4
[22] = biological target: T2, Muscarinic acetylcholine receptor M2; assay: Displacement of [3H]UNSW-MK259 from human muscarinic acetylcholine receptor M2 expressed in CHOK9 cells after 3 hrs by liquid scintillation counting assay; format: cell-based
[23] = biological target: T2, Muscarinic acetylcholine receptor M2; assay: Displacement of [3H]UR-AP060 from human muscarinic acetylcholine receptor M2 expressed in CHOK9 cell homogenate after 3 hrs by liquid scintillation counting assay
[24] = biological target: T5, Muscarinic acetylcholine receptor M2 (Homo sapiens); assay: Binding affinity to human muscarinic acetylcholine receptor M2 expressed in CHOK9 cells assessed as association rate constant incubated up to 140 mins by liquid scintillation counting assay; format: cell-based; conditions: tested as the 3H-labelled form
[25] = biological target: T5, Muscarinic acetylcholine receptor M2 (Homo sapiens); assay: Binding affinity to human muscarinic acetylcholine receptor M2 expressed in CHOK9 cells assessed as dissociation rate constant after 105 mins by liquid scintillation counting assay; format: cell-based; conditions: tested as the 3H-labelled form
[26] = biological target: T5, Muscarinic acetylcholine receptor M2 (Homo sapiens); assay: Binding affinity to human muscarinic acetylcholine receptor M2 expressed in CHOK9 cells assessed as dissociation half life after 105 mins by liquid scintillation counting assay; format: cell-based; conditions: tested as the 3H-labelled form

Muscarinic acetylcholine receptor M3, sequence (P20309 whole entry): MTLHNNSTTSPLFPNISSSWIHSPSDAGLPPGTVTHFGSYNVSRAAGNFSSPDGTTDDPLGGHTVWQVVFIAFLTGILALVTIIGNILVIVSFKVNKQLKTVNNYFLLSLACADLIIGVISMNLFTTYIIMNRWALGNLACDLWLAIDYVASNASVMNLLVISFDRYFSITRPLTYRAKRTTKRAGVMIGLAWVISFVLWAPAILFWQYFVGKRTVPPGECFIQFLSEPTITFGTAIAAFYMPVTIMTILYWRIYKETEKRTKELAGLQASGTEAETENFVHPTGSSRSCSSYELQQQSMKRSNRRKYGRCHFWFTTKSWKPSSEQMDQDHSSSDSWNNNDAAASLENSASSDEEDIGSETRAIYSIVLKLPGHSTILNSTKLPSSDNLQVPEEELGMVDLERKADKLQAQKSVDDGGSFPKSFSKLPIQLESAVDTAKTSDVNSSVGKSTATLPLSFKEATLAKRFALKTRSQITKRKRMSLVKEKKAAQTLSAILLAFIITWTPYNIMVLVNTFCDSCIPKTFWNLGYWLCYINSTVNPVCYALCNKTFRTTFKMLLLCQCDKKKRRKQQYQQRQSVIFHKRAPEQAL

Structure (SMILES): CCC(=O)NC1CN(CCCCC2CCN(CC(=O)N3c4ccccc4NC(=O)c4ccccc43)CC2)CCN(CCCCC2CCN(CC(=O)N3c4ccccc4NC(=O)c4ccccc43)CC2)C1.O=C(O)C(F)(F)F.O=C(O)C(F)(F)F.O=C(O)C(F)(F)F.O=C(O)C(F)(F)F
- Ki [1]: 7.08 nM
- Ki [2]: 0.708 nM
- Ki [3]: 200 nM
- Ki [4]: 3.63 nM
- Ki [5]: 77.6 nM
- Bmax (disintegrations/minute) [6]: 3800
- Bmax (disintegrations/minute) [7]: 4900
- Stability [8]: Stable
- Activity [9]: > 60%
- Activity [10]: < 15%

Structure (SMILES): CCC(=O)NCCNC(=O)CCc1c[nH]cn1
- inhibition [11]: inactive
- inhibition [12]: inactive

Structure (SMILES): Cc1c(Cl)c(OCC(=O)N2CCN(C)CC2)nc2sc(C(=O)NC3CC3)c(N)c12
- pKb [13]: 5.77

Structure (SMILES): CCC(=O)NCCNC(=O)CCc1cn(CCCCC2CCN(CC(=O)N3c4ccccc4NC(=O)c4ccccc43)CC2)cn1
- Ki [2]: 0.759 nM
- inhibition [14]: Dose-dependent effect
- IC50 [15]: 33.9 nM
- inhibition [16]: Dose-dependent effect
- IC50 [17]: 85.1 nM
- inhibition [18]: Dose-dependent effect
- IC50 [19]: 355 nM
- Activity [20]: inactive
- inhibition [21]: Dose-dependent effect
- pKb [21]: 7.53
- Bmax (disintegrations/minute) [6]: 780
- Ki [22]: 1.1 nM
- Ki [23]: 10.2 nM
- K [24]: 217000 M⁻¹ s⁻¹
- K [25]: 0.0091 min⁻¹
- T1/2 [26]: 1.18 h
- Stability [8]: Stable
- Activity [9]: < 5%
